# Legend:
# [1] = Tmax in two-compartment pharmacokinetic/pharmacodynamic model at 800 mg, bid administered as 0.5 hrs infusion; type: ADME, organism-based; settings: iv
# How it was run: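 Two-compartment in vitro hollow-fibre model in cation-adjusted, protein-free Mueller-Hinton broth at 37°C. Human total-plasma linezolid profile simulated as 0.5-h infusion every 12 h for 48 h, computer-controlled syringe pump into central compartment. […] Peripheral samples assayed by validated HPLC-UV (quantification limit 0.39 μg/ml). Tmax read directly from concentration-time profiles. Run in duplicate.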
# [2] = tested on: Enterococcus faecalis; test: Bactericidal activity against 12 hrs peripheral compartment culture samples of Enterococcus faecalis Ef1497 in two-compartment pharmacokinetic/pharmacodynamic model assessed as effect on bacterial count at 600 mg, bid administered as 0.5 hr infusion; type: functional
# How it was run: (§1)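 Two-compartment hollow-fibre model in cation-adjusted, protein-free MH broth, 37°C. Linezolid given as simulated 0.5-h infusion twice daily. Inoculum grown 18 h, concentrated 50-fold and placed in the peripheral compartment 3 h before t0. Peripheral samples at set times counted by dilution plating. First 10-fold dilution not plated, limiting detection to 2–3 log10 CFU/ml. Δlog CFU/ml taken from t0 count. Duplicates.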
# [3] = Cmax in healthy human at 600 mg, iv, bid administered as 0.5 hr infusion; type: ADME, organism-based; parameters: dose 600 mg, route intravenous; settings: in vivo
# [4] = tested on: Enterococcus faecalis; test: ABBC (0 to 24 hrs) in Enterococcus faecalis ATCC 29212 in two-compartment pharmacokinetic/pharmacodynamic model at 600 mg, bid administered as 0.5 hr infusion for 2 days; type: functional
# How it was run: (§2)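 Hollow-fibre two-compartment model in cation-adjusted, protein-free MH broth at 37°C. Human total-plasma linezolid profile simulated as 0.5-h infusion every 12 h for 48 h. Concentrated 18-h culture injected into the peripheral compartment 3 h before first sample, giving about 10^8 (E. faecalis) or 10^9 (S. aureus) CFU/ml. Viable counts by dilution plating over 0–24 h. Area indices calculated versus growth control curve. Duplicate runs.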
# [5] = in vitro; settings: two-compartment pharmacokinetic/pharmacodynamic model, iv, 800 mg
# [6] = tested on: Staphylococcus aureus; test: Bactericidal activity against 12 hrs peripheral compartment culture samples of Staphylococcus aureus RN4220 in two-compartment pharmacokinetic/pharmacodynamic model assessed as effect on bacterial count at 600 mg, bid administered as 0.5 hr infusion; type: functional
# How it was run: (§3)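 An 18-h culture concentrated 50-fold was injected into the peripheral compartment 3 h pre-sampling (~10^8 CFU/ml E. faecalis, 10^9 S. aureus). Counts came from dilution plating (detection limit 2–3 log10 CFU/ml), expressed as Δlog CFU/ml from treatment start. Run in duplicate.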
# [7] = tested on: Enterococcus faecalis; test: Bactericidal activity against 48 hrs peripheral compartment culture samples of Enterococcus faecalis Ef1497 MutM3 in two-compartment pharmacokinetic/pharmacodynamic model assessed as effect on bacterial count at 200 mg, bid administered as 0.5 hr infusion; type: functional; how it was run: as §3
# [8] = tested on: Enterococcus faecalis; test: AUBC (0 to 24 hrs) in Enterococcus faecalis Ef1497 in two-compartment pharmacokinetic/pharmacodynamic model at 800 mg, bid administered as 0.5 hr infusion for 2 days; type: functional; how it was run: as §2
# [9] = Residual concentration at the end of the administration interval in two-compartment pharmacokinetic/pharmacodynamic model at 800 mg, bid administered as 0.5 hrs infusion; type: ADME; settings: iv, read-out: Drug uptake
# [10] = tested on: Enterococcus faecalis; test: Bactericidal activity against 24 hrs peripheral compartment culture samples of Enterococcus faecalis Ef1497 MutM3 in two-compartment pharmacokinetic/pharmacodynamic model assessed as effect on bacterial count at 600 mg, bid administered as 0.5 hr infusion; type: functional; how it was run: as §3
# [11] = tested on: Staphylococcus aureus; test: Bactericidal activity against 2 hrs peripheral compartment culture samples of Staphylococcus aureus RN4220 MutS2 in two-compartment pharmacokinetic/pharmacodynamic model assessed as effect on bacterial count at 600 mg, bid administered as 0.5 hr infusion; type: functional; how it was run: as §3
# [12] = tested on: Enterococcus faecalis; test: Bactericidal activity against 2 hrs peripheral compartment culture samples of Enterococcus faecalis ATCC 29212 in two-compartment pharmacokinetic/pharmacodynamic model assessed as effect on bacterial count at 600 mg, bid administered as 0.5 hr infusion; type: functional; how it was run: as §3
# [13] = Apparent volume of distribution in two-compartment pharmacokinetic/pharmacodynamic model bid administered as 0.5 hr infusion over 24 hrs; settings: in vivo, iv
# [14] = tested on: Staphylococcus aureus subsp. aureus RN4220; test: ABBC (0 to 24 hrs) in Staphylococcus aureus RN4220 MutS2 in two-compartment pharmacokinetic/pharmacodynamic model at 600 mg, bid administered as 0.5 hr infusion for 2 days; how it was run: as §2
# [15] = tested on: Enterococcus faecalis; test: Bactericidal activity against 12 hrs peripheral compartment culture samples of Enterococcus faecalis Ef1497 MutM3 in two-compartment pharmacokinetic/pharmacodynamic model assessed as effect on bacterial count at 600 mg, bid administered as 0.5 hr infusion; type: functional; how it was run: as §1
# [16] = tested on: Enterococcus faecalis; test: Bactericidal activity against 12 hrs peripheral compartment culture samples of Enterococcus faecalis ATCC 29212 in two-compartment pharmacokinetic/pharmacodynamic model assessed as effect on bacterial count at 600 mg, bid administered as 0.5 hr infusion; type: functional; how it was run: as §1
# [17] = tested on: Enterococcus faecalis; test: Bactericidal activity against 12 hrs peripheral compartment culture samples of Enterococcus faecalis Ef1497 MutM3 in two-compartment pharmacokinetic/pharmacodynamic model assessed as effect on bacterial count at 200 mg, bid administered as 0.5 hr infusion; type: functional; how it was run: as §1
# [18] = tested on: Enterococcus faecalis; test: ABBC (0 to 24 hrs) in Enterococcus faecalis Ef1497 MutM3 in two-compartment pharmacokinetic/pharmacodynamic model at 200 mg, bid administered as 0.5 hr infusion for 2 days; type: functional; how it was run: as §2
# [19] = tested on: Enterococcus faecalis; test: T>MIC in Enterococcus faecalis Ef1497 in two-compartment pharmacokinetic/pharmacodynamic model at 600 mg, bid administered as 0.5 hr infusion for 2 days; type: functional
# [20] = tested on: Enterococcus faecalis; test: Bactericidal activity against 2 hrs peripheral compartment culture samples of Enterococcus faecalis Ef1497 MutM3 in two-compartment pharmacokinetic/pharmacodynamic model assessed as effect on bacterial count at 200 mg, bid administered as 0.5 hr infusion; type: functional; how it was run: as §3
# [21] = tested on: Enterococcus faecalis; test: Bactericidal activity against 13 hrs peripheral compartment culture samples of Enterococcus faecalis ATCC 29212 in two-compartment pharmacokinetic/pharmacodynamic model assessed as effect on bacterial count at 600 mg, bid administered as 0.5 hr infusion; type: functional; how it was run: as §3
# [22] = Total clearance in two-compartment pharmacokinetic/pharmacodynamic model at 600 mg, bid administered as 0.5 hrs infusion; type: ADME, organism-based; settings: iv
# [23] = tested on: Enterococcus faecalis; test: Bactericidal activity against 12.5 hrs peripheral compartment culture samples of Enterococcus faecalis Ef1497 MutM3 in two-compartment pharmacokinetic/pharmacodynamic model assessed as effect on bacterial count at 200 mg, bid administered as 0.5 hr infusion; type: functional; how it was run: as §3
# [24] = tested on: Enterococcus faecalis; test: Bactericidal activity against 24 hrs peripheral compartment culture samples of Enterococcus faecalis Ef1497 MutM3 in two-compartment pharmacokinetic/pharmacodynamic model assessed as effect on bacterial count at 200 mg, bid administered as 0.5 hr infusion; type: functional; how it was run: as §3
# [25] = tested on: Enterococcus faecalis; test: Bactericidal activity against 2 hrs peripheral compartment culture samples of Enterococcus faecalis ATCC 29212 in two-compartment pharmacokinetic/pharmacodynamic model assessed as effect on bacterial count at 200 mg, bid administered as 0.5 hr infusion; type: functional; how it was run: as §3
smiles,measurement,setting,value
CC(=O)NC[C@H]1CN(c2ccc(N3CCOCC3)c(F)c2)C(=O)O1 [LINEZOLID],Tmax,[1],0.5 h
same,log10CFU/ml,[2],-0.12
same,Cmax,[3],14100 ng/mL
same,ABBC,[4],1.32 log10CFU/ml.hr
same,half-life at 0.5 h,[5],5.01 h
same,log10CFU/ml,[6],-0.15
same,log10CFU/ml,[7],0.79
same,AUBC,[8],210.5 log10CFU/ml.hr
same,concentration at 0.5 h,[9],1150 ng/mL
same,log10CFU/ml,[10],0.44
same,log10CFU/ml,[11],0.02
same,log10CFU/ml,[12],-0.08
same,Vd,[13],115 L
same,ABBC,[14],-2.27 log10CFU/ml.hr
same,log10CFU/ml,[15],0.19
same,log10CFU/ml,[16],0.15
same,log10CFU/ml,[17],0.29
same,ABBC,[18],2.32 log10CFU/ml.hr
same,fT>MIC,[19],69%
same,log10CFU/ml,[20],0.06
same,log10CFU/ml,[21],0.16
same,clearance,[22],232 mL/min
same,log10CFU/ml,[23],0.23
same,log10CFU/ml,[24],0.52
same,log10CFU/ml,[25],0.09

# From ChEMBL document CHEMBL1671683, “Activity of linezolid in an in vitro pharmacokinetic-pharmacodynamic model using different dosages and Staphylococcus aureus and Enterococcus faecalis strains with and without a hypermutator phenotype” (Antimicrob Agents Chemother, 2010)
